An excerpt weighted towards active compounds, which were near 0.61% of everything screened.
F508del corr: CFTR F508del correction in bronchial cells. AID 720511. 350,000 tested, 0.36% active. activity (quench increase), % at 7.58 µM. CFBE cells, YFP halide quenching; stimulated with forskolin plus potentiator P3; % fluorescence drop versus neutral controls;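 active = mean added fluorescence quench of at least 8% versus neutral control, with both replicates also reaching 8%; inconclusive = only one of the mean or replicate conditions met; inactive = mean below 8% and not both replicates reaching 8%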;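 note: cells transiently co-express mutant CFTR-F508del with the halide-sensitive YFP; corrector assay measuring rescue of mutant channel to the surface after 24 h compound exposure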
XiGFP reactiv: activators of X-chromosome reactivation in mouse fibroblasts; XiGFP mouse fibroblasts, % GFP-positive cells imaging, 3 d; cells co-treated with 5-aza-dC sensitizer; scaled so ellipticine positive control = 100%; activation, % at 7.58 µM; 360,000 tested, 0.055% active; AID 743238;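 active = mean normalized replicate activation at least 10% and every replicate at or above 10%; inconclusive = only one of the two criteria met; inactive = mean below 10% and not all replicates reach 10%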;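 note: 0% = median of on-plate neutral control wells and 100% = ellipticine 6 µM median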
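Material: XiGFP fibroblasts, SV40-immortalized. Buffer or medium: DMEM plus 5-aza-dC sensitizer. Compound: single concentration per compound, delivered by pin transfer. Times: 3 days compound exposure. Controls: ellipticine 6 µM.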
E-selectin induc: E-selectin induction on HUVECs | HUVEC E-selectin immunofluorescence imaging; normalized: neutral wells 0, TNF-alpha wells 100 | activation, % at 7.58 µM | 260,000 tested, 0.37% active;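 active = mean E-selectin-positive cell signal at least 10% of the positive control, reached in at least 60% of replicates, without over 20% cell loss; inconclusive = no rule given, readout overlaps actives, possibly toxicity-flagged; inactive = the rest, including those meeting only one limit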
Target sequence (P16581 whole entry, looked up): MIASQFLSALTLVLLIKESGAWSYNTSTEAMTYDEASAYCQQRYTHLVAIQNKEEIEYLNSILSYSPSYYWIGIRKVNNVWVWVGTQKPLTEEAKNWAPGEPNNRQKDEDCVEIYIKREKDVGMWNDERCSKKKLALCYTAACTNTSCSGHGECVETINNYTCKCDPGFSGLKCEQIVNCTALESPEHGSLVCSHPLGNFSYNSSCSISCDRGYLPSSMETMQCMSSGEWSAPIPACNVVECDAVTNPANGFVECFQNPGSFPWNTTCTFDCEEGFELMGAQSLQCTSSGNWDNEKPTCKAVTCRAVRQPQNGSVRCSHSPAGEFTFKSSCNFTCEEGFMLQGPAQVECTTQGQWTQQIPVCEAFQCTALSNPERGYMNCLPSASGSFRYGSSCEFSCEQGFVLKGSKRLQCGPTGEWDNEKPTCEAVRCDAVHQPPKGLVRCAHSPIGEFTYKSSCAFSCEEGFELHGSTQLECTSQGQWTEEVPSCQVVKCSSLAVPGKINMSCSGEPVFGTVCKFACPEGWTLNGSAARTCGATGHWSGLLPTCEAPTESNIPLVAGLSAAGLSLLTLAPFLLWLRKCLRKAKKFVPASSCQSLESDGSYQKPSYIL
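Test system – human umbilical vein endothelial cells (HUVEC), E-selectin induction · Input – 3,000 HUVEC seeded per well · Buffer or medium – EGM-2, gelatin · Compound dosing – single-point compound dose · Detection – immunofluorescence imaging · Measure – percent E-selectin-positive cells · Controls – TNF-alpha high, DMSO low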
* hit, by the source's call; ? = inconclusive; / = no result given.

SMILES	F508del corr	XiGFP reactiv	E-selectin induc
COc1ccc(S(=O)(=O)N2CC[C@@H]3[C@@H](CO)Nc4ccc(-c5cccc(C#N)c5)cc4[C@@H]32)cc1	13*	0	-1
C[C@H](CO)N1C[C@H](C)[C@H](CN(C)C(=O)NC2CCCC2)Oc2ncc(C3=CCCCC3)cc2C1=O	-3	-1	0
O=C(NC1CCC1)[C@H]1[C@H](CO)[C@H]2Cn3c(cccc3=O)[C@@H]1N2Cc1cc(F)ccc1F	/	0	0
CC(C)CC#Cc1cnc2c(c1)C(=O)N([C@H](C)CO)C[C@H](C)[C@@H](CN(C)S(C)(=O)=O)O2	0	-1	0
Cc1cc2c([nH]c3ccccc32)c(C)n1	1	0	4
CO[C@@H]1CN(C)C(=O)c2ccc(NC(=O)c3ccccc3)cc2OC[C@@H](C)N(CC2CC2)C[C@@H]1C	2	0	1
Cc1noc(C)c1NC(=O)NC[C@H]1CC[C@H]2[C@H](CN2Cc2cccc(-c3ccccn3)c2)O1	-3	/	/
COc1ccc(CNC(=O)c2cc3c(c(-c4cccc(-c5cccc(C#N)c5)c4)n2)[C@H](CCO)N([S@@](=O)C(C)(C)C)C3)cc1	4	0	54*
CCCC#Cc1ccc([C@@H]2[C@@H](CO)N3CCCCN(S(=O)(=O)c4ccccc4C)C[C@H]23)cc1	-2	0	-1
COc1ccc(S(=O)(=O)N2C[C@H](O)COC[C@@H]3O[C@@H](CC(=O)NCCN4CCCCC4)CC[C@H]32)cc1	1	0	0
CCCCCNc1nc2sc3c(c2c(=O)n1-c1cccc(Cl)c1)CCN(C)C3	-4	0	42*
COc1cc(C(=O)Nc2ccc3c(c2)ncn3C)cc(OC)c1OC	12*	0	/
CCNC(=O)C[C@@H]1CC[C@@H]2[C@@H](COc3ccc(NC(=O)Nc4ccc(F)cc4)cc3C(=O)N2C)O1	2	0	0
O=C(C1=NN[C@@H]2C(=O)N(c3cccc(F)c3)C(=O)[C@H]12)c1cnccn1	0	0	/
O=C(Cc1ccsc1)OCC(=O)c1ccccc1	14*	0	0
COc1cccc(N2CCN(C(=O)c3ccc(CS(=O)Cc4ccc(C)cc4)o3)CC2)c1 (centres undefined)	2	0	-1
Cc1ccc(-c2cccc(-c3cc(=O)oc4ccc(C(C)(C)C)cc34)c2)cc1	8.7*	0	/
COc1ccc(CCNC(=O)c2cc3cccc(OC)c3oc2=O)cc1OC	/	0	/
CC(C)NC(=O)Nc1ccc2c(c1)C(=O)N(C)[C@H]1CC[C@H](CC(=O)NCC(F)(F)F)O[C@@H]1CO2	1	1	0
CC(=O)N(C)C[C@@H]1Oc2ncc(-c3cccc(C#N)c3)cc2C(=O)N([C@@H](C)CO)C[C@@H]1C	/	-1	0
C[C@@H]1CCCCO[C@H](CN(C)CC2CC2)[C@@H](C)CN([C@H](C)CO)C(=O)c2cc(NS(=O)(=O)c3ccccc3)ccc2O1	0	0	0
CNC[C@@H]1Oc2ncc(/C=C/c3ccccc3)cc2C(=O)N([C@@H](C)CO)C[C@@H]1C	0	0	0
O=C(C[C@@H]1C[C@H]2c3cc(NC(=O)c4cccnc4)ccc3O[C@H]2[C@H](CO)O1)NCc1ccncc1	-1	0	0
C[C@@H]1CCCCO[C@@H](CN(C)C(=O)NC2CCCCC2)[C@H](C)CN([C@H](C)CO)C(=O)c2cc(NC(=O)CCCN(C)C)ccc2O1	3	0	1
C[C@@H]1CN([C@@H](C)CO)C(=O)c2cc(NC(=O)Nc3ccc4c(c3)OCO4)ccc2O[C@H]1CN(C)C	-1	-1	45*
SMILES	F508del corr	XiGFP reactiv	E-selectin induc
COc1ccc(S(=O)(=O)NCc2ccccn2)cc1NC(=O)c1ccccc1F	8.6*	1	1
CC(C)Nc1nc(Nc2ccc(F)cc2)c2sccc2n1	3	0	0
O=C(C1CCCC1)N1CC[C@@H]2[C@H](CO)Nc3ccc(C4=CCCCC4)cc3[C@@H]21	1	0	50*
COc1cc(C(=O)Nc2ccc3c(c2)nc(C)n3C)cc(OC)c1OC	-2	0	/
CN(C)c1ccc(C=c2c3cc([N+](=O)[O-])ccc3n3c2cc(-c2ccccc2)[n+]3C)cc1	0	0	218*
COc1ccc(NC(=O)CSc2nnc(Cc3cccs3)n2C)cc1	10*	0	0
CO[C@@H]1CC[C@@H]2CCOc3c(C#N)cccc3C(=O)N(C)C[C@H](C)C(=O)N(C)C[C@@H]1O2	-2	0	0
COc1ccc(OC)c(Nc2c3c(nc4ccccc24)CCC3)c1	6	0	3
COc1ccc(S(=O)(=O)N[C@@H]2CC[C@@H](CCn3cc(-c4ccccc4F)nn3)O[C@@H]2CO)cc1	-1	0	0
CCCN1C[C@H](C)[C@@H](OC)CN(C)C(=O)c2cc(NC(=O)c3cccc(OC)c3)ccc2OC[C@@H]1C	-2	0	9
COc1ccc(NC(=O)c2ccc(OCC3CCCO3)cc2)cc1Cl (centres undefined)	-1	0	-1
Cc1ccc(/C=N/NC(=O)C2COc3ccccc3O2)s1 (centres undefined)	11*	0	0
CN1C(=O)c2cc(NC(=O)C3CCCCC3)ccc2OC[C@@H]2O[C@H](CC(=O)NCc3ccccc3F)CC[C@H]21	-4	0	0
COCC(=O)N(C)C[C@H]1Oc2cc(C#C[C@@H](C)O)ccc2S(=O)(=O)N([C@H](C)CO)C[C@@H]1C	-1	0	0
C[C@@H]1CN([C@H](C)CO)C(=O)Cc2cc(NC(=O)C3CCCCC3)ccc2O[C@H]1CN(C)C(=O)Nc1ccc(F)cc1	1	-1	-3
COc1ccc(C(C)=O)cc1CS(=O)(=O)CC(=O)NCCc1c[nH]c2ccccc12	12*	0	0
Cc1noc(C)c1NC(=O)N(C)C[C@@H]1OCCCC[C@H](C)Oc2ccc(NC(=O)Nc3ccc(F)cc3)cc2C(=O)N([C@H](C)CO)C[C@@H]1C	-1	0	0
C[C@H](CO)N1C[C@H](C)[C@@H](CN(C)Cc2ccc(Oc3ccccc3)cc2)OCc2ccccc2-c2ccccc2C1=O	-7	0	15
C[C@H](CO)N1C[C@H](C)[C@H](CN(C)C(=O)NC2CCCCC2)Oc2ccc(NS(=O)(=O)c3ccccc3)cc2C1=O	3	0	63*
COc1ccc(/C=N/NC(=O)Cc2ccc(Cl)cc2)cc1OC	-2	0	/

High-throughput results (PubChem BioAssay)
